OXTR potentiate: human OXTR potentiation; P30559; activation, % at 3 µM; CHO-OTR cells, Fluo-8 calcium fluorescence, potentiator mode; 0% = oxytocin EC15, 100% = EC100; 320,000 compounds, 0.061% hits; AID 2445;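 active = activation above that plate's cutoff, the mean activation of tested compounds plus 3 SD, cut at about 6.6% in these data, passing the limit was not always enough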;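 also: 100% uses oxytocin at 75 nM as the full agonist control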
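Assay system: CHO cell line stably expressing human OTR. Reagent: EC15 oxytocin agonist. Dosing: single dose, 3.0 µM nominal final compound concentration. Timing: compound 6 min at room temperature before oxytocin, 100 s read. Signal: kinetic Fluo-8 calcium fluorescence. Controls: oxytocin EC15 low and EC100 high.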
OXTR agonist: activates the human oxytocin receptor | P30559 | CHO-OTR cells, Fluo-8 calcium fluorescence; normalized: DMSO 0%, oxytocin 100% | activation, % at 3 µM | 320,000 compounds, 0.32% hits | AID 2435;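 active = activation above the mean of all tested compounds plus 3 SD, cutoff set per screening run, cut at about 20% in these data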;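 also: peak over basal fluorescence ratio from a 100 s FLIPR kinetic read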
TAAR1 antag: human TAAR1 antagonism | Q96RJ0 | CHO RD-HGA16 TAAR1, Fluo-8 calcium fluorescence, antagonist | inhibition, % at 3 µM | 360,000 compounds, 1.5% hits | AID 624466;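 active = inhibition above a per-plate cutoff, the mean inhibition of test compounds on that plate plus 3 SD, cut at about 49% in these data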;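 also: 0% = DMSO plus EC80 beta-PEA response and 100% = DMSO alone without agonist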
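System: RD-HGA16 CHO cells with stable hTAAR1 and Gα16 | Probe or stimulus: EC80 β-phenethylamine stimulus | Dosing: 3 µM, single point | Times: Dye loading 75 min at 37 °C, then 30 min room temperature | Measured by: Fluo-8 calcium-sensitive fluorescence | Read-out basis: % inhibition of agonist calcium response | Replicates: n of 1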
TAAR1 ag: human TAAR1 agonism; CHO RD-HGA16 TAAR1, Fluo-8 calcium fluorescence; vehicle wells 0%, saturating PEA agonist 100%; activation, % at 3 µM; 360,000 compounds, 0.99% hits;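 active = activation above the mean activation of all test compounds in the run plus 3 SD, cut at about 38% in these data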
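Signal – calcium-sensitive Fluo-8 signal, excitation 470-495, emission 515-575 nm · System – RD-HGA16 (CHO) cells co-expressing Gα16 and hTAAR1 · Incubation – 17-24 h seeding, 75 min 37 °C dye, 30 min RT · Compound dosing – 3 µM single concentration · Repeats – no replicates (n 1)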
V1R ag counter: counter-screen for oxytocin receptor agonists: human V1a receptor agonists. P37288. CHO-V1R cells, Fluo-8 calcium fluorescence, agonist mode; 0% DMSO, 100% 3 nM vasopressin. activation, % at 3 µM. 320,000 compounds, 0.25% hits;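 active = activation above the mean activation of all tested compounds plus 3 SD, per screening run, cut at about 20% in these data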;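 also: signal is peak over basal fluorescence ratio across a 100 second FLIPR read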
Target sequence (P37288 whole entry, looked up): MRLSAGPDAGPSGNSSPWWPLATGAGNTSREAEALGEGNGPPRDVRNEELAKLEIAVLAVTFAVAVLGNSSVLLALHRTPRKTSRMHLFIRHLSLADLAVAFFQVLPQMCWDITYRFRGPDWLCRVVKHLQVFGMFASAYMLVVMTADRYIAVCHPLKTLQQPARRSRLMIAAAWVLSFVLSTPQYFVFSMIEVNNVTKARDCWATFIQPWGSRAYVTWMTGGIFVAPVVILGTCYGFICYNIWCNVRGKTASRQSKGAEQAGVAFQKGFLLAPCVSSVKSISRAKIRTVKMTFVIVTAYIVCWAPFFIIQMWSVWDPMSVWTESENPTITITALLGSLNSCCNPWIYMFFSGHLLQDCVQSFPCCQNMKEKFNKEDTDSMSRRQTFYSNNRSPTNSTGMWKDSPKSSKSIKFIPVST
TAAR1 nonsel count: nonselective antagonist in TAAR1 antagonist counter-screen. shares compounds with TAAR1 antag. counterscreen cell line, calcium fluorescence, antagonist mode. inhibition, % at 3 µM. 2,400 compounds, 77% hits. AID 651780; in the data active = inhibition above about 22%;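 also: CHO-Ga16 host cells stimulated with ATP at an EC80 level; 0% = agonist EC80 plus vehicle and 100% = vehicle without agonist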
TAAR1 antag conf: human TAAR1 antagonism, confirmed | shares compounds with TAAR1 antag | TAAR1-expressing cells, fluorescence antagonist read-out | inhibition, % at 3 µM | 2,400 compounds, 40% hits; in the data active = inhibition above about 49%;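 also: CHO-Ga16 host cells challenged with agonist PEA near its EC80; 0% = agonist at EC80 plus vehicle and 100% = vehicle with no agonist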
Ga16 ag counter: nonselective Ga16 agonism, counter-screen | activation, % at 3 µM | Ga16-expressing cells, calcium fluorescence, agonist counterscreen | 2,400 compounds, 18% hits | shares compounds with TAAR1 antag; in the data active = activation above about 12%;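 also: 0% = vehicle wells and 100% = saturating stimulus response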
TAAR1 ag counter: activates human TAAR1 in antagonist counter-screen. hTAAR1 cell line, fluorescence activation, agonist mode. 2,400 compounds, 2% hits. activation, % at 3 µM. shares compounds with TAAR1 antag; in the data active = activation above about 37%;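 also: CHO cells stably expressing TAAR1 with calcium dye readout; 0% = DMSO vehicle and 100% = full agonist response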
* marks the source's active call; other numbers are inactive results; . = not tested or not shown. In the library only some 2.3% were active in any assay of this set; here they are far more common.

SMILES	OXTR potentiate	OXTR agonist	TAAR1 antag	TAAR1 ag	V1R ag counter	TAAR1 nonsel count	TAAR1 antag conf	Ga16 ag counter	TAAR1 ag counter
O=C(NCCCN1CCCC1=O)c1ccc(S(=O)(=O)Nc2cccc(C(F)(F)F)c2)cc1	-2	2	-24	5	1	.	.	.	.
CC(C)(C)OC(=O)N1CCN(C(=O)c2[nH]cnc2C(=O)N[C@@H](Cc2ccccc2)C(=O)OCc2ccccc2)CC1	-4	0	69*	24	-1	23*	45	7	7
O=C(O)CC12CC3CC(C1)CC(n1ncc(N4CCC5(CC4)OCCO5)c(Cl)c1=O)(C3)C2	-3	2	5	0	1	.	.	.	.
CCc1c(-c2cccc(Cl)c2)ncn1Cc1cccc(-c2ccccc2)c1	.	.	-6	2	.	.	.	.	.
COc1ccc(/C=N/Nc2nc(-c3ccc(C)cc3)c(NC(C)=O)s2)cc1	-4	-2	51*	0	-1	7	42	1	4
O=C(C1CC=CCC1)N1CCC(CO)(Cc2ccc(Cl)cc2)CC1 (stereo unspecified)	-5	1	-9	14	0	.	.	.	.
CC(=O)Nc1cc(-c2cccc(F)c2)cn2c(-c3ccccc3)cnc12	.	.	61*	11	.	35*	43	4	8
N#Cc1c(-c2cccc(Br)c2)cc(-c2cccnc2)nc1N	-12	1	56*	5	3	21	38	7	11
COc1ccccc1-c1cc(NC(C)=O)c2ncc(-c3cccc(C(F)(F)F)c3)n2c1	.	.	59*	1	.	32*	51*	6	20
O=C(COC(=O)c1cc(Br)ccc1O)NC12CC3CC(CC(C3)C1)C2	-11	3	34	3	1	.	.	.	.
COC(=O)c1ccc2c(=O)n(CCCCCC(=O)N3CCN(c4ccccc4)CC3)c(=O)[nH]c2c1	-19	5	74*	24	6	58*	72*	14*	22
CC(=O)c1ccc(N2CCN(C(=O)CCCn3c(=O)[nH]c4ccc(Br)cc4c3=O)CC2)cc1	-8	4	67*	8	6	37*	54*	11	6
COc1ccc(Nc2nc(C(=O)N3CCc4cc(OC)c(OC)cc4C3)cs2)cc1	-1	-2	57*	2	-1	22*	32	5	0
O=C(N[C@H](C(=O)N1CCC[C@H]1C(=O)NCc1ccccc1)c1ccccc1)c1ccccc1	.	.	-14	1	.	.	.	.	.
COc1ccc(OC)c(NC(=O)c2cc(-c3ccc(F)cc3OC(C)C)n[nH]2)c1	.	.	41	3	.	.	.	.	.
O=C(NC1CCCCC1)c1cc(S(=O)(=O)N2CCOCC2)c(Cl)cc1Cl	-6	0	-2	1	0	.	.	.	.
COc1cc(/C=C(\C#N)c2nc3ccccc3[nH]2)ccc1Oc1ccc([N+](=O)[O-])cn1	-5	4	84*	20	4	50*	65*	11	9
O=C(CC(=O)c1ccccc1)Nc1cc([N+](=O)[O-])ccc1Cl	-8	2	77*	20	4	35*	55*	11	11
O=C(NCCOc1ccc(F)cc1)c1ccccc1SCc1ccccc1	-13	0	60*	10	0	30*	53*	7	3
NC(=O)c1nsc(C(=O)N(c2ccccc2)C(C(=O)NCc2ccc(F)cc2)c2ccc(O)cc2)c1N (stereo unspecified)	-10	4	74*	30	6	38*	64*	14*	19
COc1ccc(/C=N/NC(=O)c2cccc(NC(=O)c3ccccc3Cl)c2)cc1OC	-14	0	37	6	0	.	.	.	.
COc1ccccc1NC(=O)Cn1nnc(-c2ccccc2NC(=O)c2ccco2)n1	-17	0	56*	13	3	21	35	9	13
COc1ccc(CN(C)C(=O)C(Cc2ccccc2)NC(=O)c2ccccc2)c(OC)c1 (stereo unspecified)	-4	-2	67*	6	-1	30*	50*	5	4
CC(Oc1ccc2c(-c3ccccc3)cc(=O)oc2c1)C(=O)N1CCOCC1 (stereo unspecified)	3	2	-7	18	1	.	.	.	.
CCOc1ccc(C(=O)N2CCN(S(=O)(=O)c3cccs3)CC2)c(OCC)c1	-6	-1	10	5	0	.	.	.	.
SMILES	OXTR potentiate	OXTR agonist	TAAR1 antag	TAAR1 ag	V1R ag counter	TAAR1 nonsel count	TAAR1 antag conf	Ga16 ag counter	TAAR1 ag counter
COc1nc(NC(C)(C)C)nc(Oc2ccc(=O)n(-c3ccccc3)n2)n1	2	0	5	18	-1	.	.	.	.
Cc1cc(=O)n2nc(N3CCCC(C(=O)Nc4cccc(C)c4C)C3)sc2n1 (stereo unspecified)	.	.	-8	0	.	.	.	.	.
COc1cccc(NC(=O)CN(C)C(=O)c2cc(-c3ccc(F)cc3)nc3ccccc23)c1	-12	-1	75*	6	1	40*	60*	9	5
CCn1c(SCC(=O)Nc2ccccc2N2CCCCC2)nc2c1c(=O)n(C)c(=O)n2C	-3	2	55*	13	0	27*	47	10	10
O=C(O)Cn1c(=O)c2c3c(sc2n(Cc2ccccc2F)c1=O)CCCC3	0	0	56*	3	0	5	38	3	7
Cc1sc2ncnc(SCC(=O)NCC3CCCO3)c2c1C (stereo unspecified)	3	1	23	4	1	.	.	.	.
COc1ccc(CC(=O)N(Cc2ccccc2)c2ccccc2)cc1S(=O)(=O)N1CCOCC1	-14	6	82*	18	9	32*	55*	15*	15
CC1C(=O)N(Cc2cn(CCC3OCCCO3)nn2)CCS(=O)(=O)N1Cc1ccc(-c2ccc(Cl)cc2)cc1 (stereo unspecified)	.	.	87*	19	.	45*	59*	16*	10
CCOC(=O)[C@]12CCC=C1N(Cc1ccc3c(c1)OCO3)C(=O)[C@H](CC(=O)N1CCCC1)C2	.	.	-9	1	.	.	.	.	.
Cc1c(NC(=O)COC(=O)c2cc(-c3ccc(-c4ccccc4)cc3)nc3ccccc23)c(=O)n(-c2ccccc2)n1C	3	0	19	1	0	.	.	.	.
O=C(NC(=S)Nc1cc(C(F)(F)F)ccc1N1CCOCC1)c1ccco1	-7	-2	-30	0	1	.	.	.	.
CC(C)C(=O)NC(=S)Nc1ccccc1N1CCN(C(=O)c2ccccc2)CC1	-18	0	78*	18	2	38*	60*	14*	17
